From ChEMBL document CHEMBL4387752, “Identification of substituted benzothiazole sulfones as potent and selective inhibitors of endothelial lipase” (Bioorg Med Chem Lett, 2019)
Active and inactive are the calls of the source. The calls are words filed in the database; no cut-off is given here.

Experiments:
[1] = molecular target: T1, Hepatic triacylglycerol lipase (Homo sapiens, UniProt P11150); assay: Inhibition of human hepatic lipase expressed in African green monkey COS7 cells using PED-A1 as substrate incubated for 20 mins and measured every 20 secs for 10 mins by FRET assay; assay type: cell-based
T1 sequence (P11150 whole entry): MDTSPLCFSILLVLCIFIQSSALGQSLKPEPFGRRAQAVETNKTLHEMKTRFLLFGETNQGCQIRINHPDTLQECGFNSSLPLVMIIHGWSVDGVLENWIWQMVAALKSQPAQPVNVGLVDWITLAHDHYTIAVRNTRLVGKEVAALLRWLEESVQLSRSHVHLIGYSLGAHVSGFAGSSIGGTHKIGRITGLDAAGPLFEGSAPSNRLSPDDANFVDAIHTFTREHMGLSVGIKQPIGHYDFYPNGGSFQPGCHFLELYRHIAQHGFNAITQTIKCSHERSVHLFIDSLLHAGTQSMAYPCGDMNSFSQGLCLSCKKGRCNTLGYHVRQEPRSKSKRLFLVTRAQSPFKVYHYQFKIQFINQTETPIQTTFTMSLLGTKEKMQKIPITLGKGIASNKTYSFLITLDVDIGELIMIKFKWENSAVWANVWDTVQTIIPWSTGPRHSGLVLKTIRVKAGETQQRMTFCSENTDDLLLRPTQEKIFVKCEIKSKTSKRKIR
Summary of the method: (§1)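 IC50s were calculated from mean inhibition values of duplicate determinations.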

Endothelial lipase [2] = molecular target: T2, Endothelial lipase (Mus musculus, UniProt Q9WVG5); assay: Inhibition of mouse endothelial lipase expressed in HEK293F cells using D31-POPC-HDL as substrate incubated for 2 hrs in presence of mouse plasma by LC/MS analysis
T2 sequence (Q9WVG5 whole entry): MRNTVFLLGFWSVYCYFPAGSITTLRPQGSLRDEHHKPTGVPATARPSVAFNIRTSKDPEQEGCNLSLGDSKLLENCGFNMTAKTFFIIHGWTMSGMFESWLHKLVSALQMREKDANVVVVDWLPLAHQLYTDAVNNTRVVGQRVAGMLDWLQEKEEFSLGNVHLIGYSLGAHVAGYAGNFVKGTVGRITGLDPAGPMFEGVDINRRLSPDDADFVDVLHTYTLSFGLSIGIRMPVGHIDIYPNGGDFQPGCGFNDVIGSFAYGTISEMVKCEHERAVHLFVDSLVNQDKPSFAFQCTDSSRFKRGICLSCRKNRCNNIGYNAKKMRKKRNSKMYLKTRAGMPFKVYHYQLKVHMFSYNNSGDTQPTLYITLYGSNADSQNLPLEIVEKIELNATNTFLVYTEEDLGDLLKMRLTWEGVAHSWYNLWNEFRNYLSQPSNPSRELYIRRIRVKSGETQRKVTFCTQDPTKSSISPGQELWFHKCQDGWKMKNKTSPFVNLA
Summary of the method: (§2)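 IC50 values were derived from the means of duplicate inhibition measurements.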

[3] = Permeability of compound at pH 5.5 by PAMPA; assay type: ADME; conditions: read-out: permeability
Summary of the method: (§3)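 Permeability was measured by parallel artificial membrane permeability assay (PAMPA) at pH 5.5 and pH 7.4. Values are reported in nm/s.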

[4] = Permeability of compound at pH 7.4 by PAMPA; assay type: ADME; conditions: read-out: permeability; summary of the method: as §3
Homo sapiens = organism: Homo sapiens; assay: Selectivity index, ratio of IC50 for inhibition of human hepatic lipase expressed in African green monkey COS7 cells to IC50 for inhibition of human endothelial lipase derived from human HT1080 cell conditioned media; assay type: cell-based
Endothelial lipase [5] = molecular target: T3, Endothelial lipase (Homo sapiens, UniProt Q9Y5X9); assay: Inhibition of human endothelial lipase using D31-POPC-HDL as substrate incubated for 2 hrs in presence of human serum by LC/MS analysis; summary of the method: as §2
T3 sequence (Q9Y5X9 whole entry): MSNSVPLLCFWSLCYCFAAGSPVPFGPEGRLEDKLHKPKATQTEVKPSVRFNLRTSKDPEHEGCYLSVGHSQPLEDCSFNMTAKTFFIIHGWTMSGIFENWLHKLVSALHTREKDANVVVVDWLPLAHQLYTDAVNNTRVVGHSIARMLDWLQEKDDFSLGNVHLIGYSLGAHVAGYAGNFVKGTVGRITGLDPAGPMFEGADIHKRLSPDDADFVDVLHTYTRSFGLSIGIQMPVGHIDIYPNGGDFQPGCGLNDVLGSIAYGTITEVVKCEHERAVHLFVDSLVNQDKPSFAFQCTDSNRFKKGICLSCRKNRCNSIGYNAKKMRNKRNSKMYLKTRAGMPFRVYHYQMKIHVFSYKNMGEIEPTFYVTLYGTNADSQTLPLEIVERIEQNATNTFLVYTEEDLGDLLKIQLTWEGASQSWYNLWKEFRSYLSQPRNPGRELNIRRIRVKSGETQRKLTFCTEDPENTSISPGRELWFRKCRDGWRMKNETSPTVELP

Endothelial lipase [6] = molecular target: T3, Endothelial lipase; assay: Inhibition of human endothelial lipase derived from human HT1080 cell conditioned media using PED-A1 as substrate incubated for 20 mins and measured every 20 secs for 10 mins by FRET assay; summary of the method: as §1
[7] = Cmax in Balb/c mouse at 10 mg/kg, po; assay type: ADME, organism-based; design: dose 10 mg/kg, route oral; conditions: in vivo
Summary of the method: (§4)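 Oral PK in fasted male balb/c mice. Dosing vehicle was ethanol/PEG 400/water (10:60:30).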

[8] = Plasma concentration in Balb/c mouse at 10 mg/kg, po measured after 7 hrs; assay type: ADME, organism-based; summary of the method: as §4
[9] = Plasma concentration in Balb/c mouse at 10 mg/kg, po measured after 24 hrs; assay type: ADME, organism-based; summary of the method: as §4
[10] = Tmax in Balb/c mouse at 10 mg/kg, po; assay type: ADME, organism-based; conditions: in vivo; summary of the method: as §4
[11] = Total AUC in Balb/c mouse at 10 mg/kg, po measured after 24 hrs; assay type: ADME, organism-based; design: dose 10 mg/kg, time AUCmax, route oral; conditions: in vivo; summary of the method: as §4
[12] = Metabolic stability in Balb/c mouse liver microsomes assessed as parent compound remaining at 0.5 uM measured after 10 mins; assay type: ADME, Microsome; conditions: read-out: Stability
Summary of the method: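 Test compound at 0.5 μM was incubated for 10 min with mouse liver microsomes. The read-out is the percentage of parent remaining.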

Endothelial lipase [13] = molecular target: T2, Endothelial lipase; assay: Inhibition of endothelial lipase in hepatic lipase knock-out mouse plasma using D31-POPC-HDL as substrate incubated for 2 hrs by LC/MS analysis; assay type: cell-free; summary of the method: as §2
[14] = Cmax in Balb/c mouse at 20 mg/kg, po; assay type: ADME, organism-based; design: dose 20 mg/kg, route oral; conditions: in vivo; summary of the method: as §4
[15] = Plasma concentration in Balb/c mouse at 20 mg/kg, po measured after 7 hrs; assay type: ADME, organism-based; summary of the method: as §4
[16] = Plasma concentration in Balb/c mouse at 20 mg/kg, po measured after 24 hrs; assay type: ADME, organism-based; summary of the method: as §4
[17] = Tmax in Balb/c mouse at 20 mg/kg, po; assay type: ADME, organism-based; conditions: in vivo; summary of the method: as §4
[18] = Half life in Balb/c mouse at 20 mg/kg, po; assay type: ADME, organism-based; conditions: in vivo; summary of the method: as §4
[19] = Total AUC in Balb/c mouse at 20 mg/kg, po measured after 24 hrs; assay type: ADME, organism-based; design: dose 20 mg/kg, time AUCmax, route oral; conditions: in vivo; summary of the method: as §4
[20] = Cmax in Balb/c mouse at 30 mg/kg, po; assay type: ADME, organism-based; design: dose 30 mg/kg, route oral; conditions: in vivo; summary of the method: as §4
[21] = Plasma concentration in Balb/c mouse at 30 mg/kg, po measured after 7 hrs; assay type: ADME, organism-based; summary of the method: as §4
[22] = Plasma concentration in Balb/c mouse at 30 mg/kg, po measured after 24 hrs; assay type: ADME, organism-based; summary of the method: as §4
[23] = Tmax in Balb/c mouse at 30 mg/kg, po; assay type: ADME, organism-based; conditions: in vivo; summary of the method: as §4
[24] = Half life in Balb/c mouse at 30 mg/kg, po; assay type: ADME, organism-based; conditions: in vivo; summary of the method: as §4
[25] = Total AUC in Balb/c mouse at 30 mg/kg, po measured after 24 hrs; assay type: ADME, organism-based; design: dose 30 mg/kg, route oral, time AUCmax; conditions: in vivo; summary of the method: as §4
[26] = Half life in Balb/c mouse at 10 mg/kg, po; assay type: ADME, organism-based; conditions: in vivo; summary of the method: as §4
[27] = Ratio of total AUC in Balb/c mouse at 20 mg/kg, po to total AUC in Balb/c mouse at 10 mg/kg, po measured after 24 hrs; assay type: ADME, organism-based; conditions: in vivo
Summary of the method: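 Ratio of AUCtotal between 20 and 10 mg/kg oral doses in fasted male balb/c mice. Vehicle was ethanol/PEG 400/water (10:60:30).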

[28] = Ratio of Cmin in Balb/c mouse at 20 mg/kg, po bid to IC50 for inhibition of mouse endothelial lipase expressed in HEK293F cells using D31-POPC-HDL as substrate incubated for 2 hrs in presence of mouse plasma by LC/MS analysis; assay type: organism-based; conditions: in vivo
[29] = Cmin in C57BL/6 mouse at 20 mg/kg, po bid measured after 8 hrs; assay type: ADME, organism-based; conditions: in vivo, read-out: Cmin
Summary of the method: (§5)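 Satellite PK cohort of wild-type C57BL/6 mice given 20 mg/kg p.o. b.i.d. over 4 days. Plasma levels were taken at 8, 24 and 102 h.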

[30] = Cmin in C57BL/6 mouse at 20 mg/kg, po bid measured after 24 hrs; assay type: ADME, organism-based; conditions: in vivo, read-out: Cmin; summary of the method: as §5
[31] = Cmin in C57BL/6 mouse at 20 mg/kg, po bid measured after 102 hrs; assay type: ADME, organism-based; conditions: in vivo, read-out: Cmin; summary of the method: as §5
Mus musculus [32] = assay: Effect on in LDL-C level in C57BL/6 mouse plasma at 20 mg/kg, po bid measured after 1 to 4 days by FPLC analysis; assay type: functional, organism-based
Summary of the method: (§6)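 Wild-type C57BL/6 mice were dosed at 20 mg/kg p.o. b.i.d. for 4 days alongside a vehicle control group. Lipoprotein profiles were obtained by FPLC on day 1 and day 4, using plasma pooled from 8 mice.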

Mus musculus [33] = assay: Increase in HDL-C level in C57BL/6 mouse plasma at 20 mg/kg, po bid measured after 1 to 4 days by FPLC analysis; assay type: functional, organism-based; summary of the method: as §6
[34] = Ratio of Cmin in C57BL/6 mouse at 20 mg/kg, po bid measured after 8 hrs to IC50 for inhibition of mouse endothelial lipase expressed in HEK293F cells using D31-POPC-HDL as substrate incubated for 2 hrs in presence of mouse plasma by LC/MS analysis; assay type: organism-based; conditions: in vivo
[35] = Ratio of Cmin in C57BL/6 mouse at 20 mg/kg, po bid measured after 24 hrs to IC50 for inhibition of mouse endothelial lipase expressed in HEK293F cells using D31-POPC-HDL as substrate incubated for 2 hrs in presence of mouse plasma by LC/MS analysis; assay type: organism-based; conditions: in vivo
[36] = Ratio of Cmin in C57BL/6 mouse at 20 mg/kg, po bid measured after 102 hrs to IC50 for inhibition of mouse endothelial lipase expressed in HEK293F cells using D31-POPC-HDL as substrate incubated for 2 hrs in presence of mouse plasma by LC/MS analysis; assay type: organism-based; conditions: in vivo

CS(=O)(=O)C(C(=O)NCC(=O)NC1CC1)c1nc2ccc(-c3ccc(F)nc3)cc2s1 (centres undefined)
IC50 [1]: 130 nM | IC50 (Endothelial lipase [2]): 290 nM | Papp [3]: 25.2 ×10⁻⁶ cm/s | Papp [4]: 38.9 ×10⁻⁶ cm/s | Ratio IC50 (Homo sapiens): 2.8 | IC50 (Endothelial lipase [5]): 7 nM

CS(=O)(=O)C(C(=O)NCCCS(N)(=O)=O)c1nc2ccc(-c3ccccc3)cc2s1 (centres undefined)
IC50 (Endothelial lipase [6]): 7700 nM | IC50 [1]: 52 nM

COCCS(=O)(=O)C(C(=O)NCC(=O)NC1CC1)c1nc2ccc(-c3ccc(F)nc3)cc2s1 (centres undefined)
IC50 (Endothelial lipase [6]): 4.6 nM | IC50 [1]: 230 nM | IC50 (Endothelial lipase [2]): 120 nM | Cmax [7]: 39 µM | concentration at 7 h [8]: 1.7 µM | concentration at 24 h [9]: 0.014 µM | Tmax [10]: 1 h | AUC at 24 h [11]: 111 µM·h | remaining at 10 min, 0.5 µM [12]: 81% | Papp [3]: 9.4 ×10⁻⁶ cm/s | Ratio IC50 (Homo sapiens): 84 | IC50 (Endothelial lipase [5]): 83 nM | IC50 (Endothelial lipase [13]): 310 nM | Cmax [14]: 143 µM | concentration at 7 h [15]: 7.4 µM | concentration at 24 h [16]: 0.045 µM | Tmax [17]: 0.5 h | half-life [18]: 2.3 h | AUC at 24 h [19]: 400 µM·h | Cmax [20]: 142 µM | concentration at 7 h [21]: 2.42 µM | concentration at 24 h [22]: 0.025 µM | Tmax [23]: 0.25 h | half-life [24]: 2.3 h | AUC at 24 h [25]: 240 µM·h | half-life [26]: 2.2 h | Ratio [27]: 3.6 | Ratio [28]: 23 | concentration at 8 h [29]: 5.2 µM | concentration at 24 h [30]: 1.8 µM | concentration at 102 h [31]: 6.5 µM | Activity (Mus musculus [32]): inactive | Activity (Mus musculus [33]): inactive | Ratio [34]: > 15 | Ratio [35]: > 15 | Ratio [36]: > 15
